The target of one data set is T1, Histone deacetylase 8 (Homo sapiens, UniProt Q9BY41).
T1 sequence (Q9BY41 whole entry): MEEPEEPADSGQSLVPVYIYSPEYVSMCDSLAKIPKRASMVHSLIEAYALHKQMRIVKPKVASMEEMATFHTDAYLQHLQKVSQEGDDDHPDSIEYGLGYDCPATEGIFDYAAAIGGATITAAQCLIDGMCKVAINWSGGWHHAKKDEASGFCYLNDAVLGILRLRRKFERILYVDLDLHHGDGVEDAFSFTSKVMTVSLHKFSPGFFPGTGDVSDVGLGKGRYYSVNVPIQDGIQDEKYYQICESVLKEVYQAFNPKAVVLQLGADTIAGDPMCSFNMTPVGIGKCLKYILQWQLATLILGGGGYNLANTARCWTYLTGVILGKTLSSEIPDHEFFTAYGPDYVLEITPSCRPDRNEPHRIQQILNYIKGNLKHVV
Briefly: Inhibition of recombinant human HDAC8 assessed as decrease in deacetylation of FLUOR DE LYS substrate preincubated for 10 mins followed by substrate addition and measured after 30 mins by fluorescence based assay.

The test system of data set [1] is A549. The data set can be described thus: Antiproliferative activity against human A549 cells assessed as growth inhibition at 8 uM after 72 hrs by CCK-8 assay relative to control. In kind it is functional. As to conditions: A549, 72 h, read-out: GI. In general terms: Tetrazolium assays rely on reduction of a dye to a coloured formazan, in cell work by metabolically active cells.

Data set [2] concerns HCT-116. Briefly: Antiproliferative activity against human HCT116 cells assessed as growth inhibition at 8 uM after 72 hrs by CCK-8 assay relative to control. In kind it is functional. The following applies: HCT-116, 72 h, read-out: GI.
Data set [3] has as its system HeLa. Briefly: Antiproliferative activity against human HeLa cells assessed as growth inhibition at 2 uM after 72 hrs by CCK-8 assay relative to control. In kind it is functional. As to conditions: read-out: GI.
Data set [4] concerns HCT-116. Briefly: Antiproliferative activity against human HCT116 cells assessed as decrease in cell viability after 72 hrs by CCK-8 assay. The format is functional, cell-based. As to conditions: HCT-116, 72 h. The essentials:
(§1)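 Cells grown to 70–85% confluence (A375, A549, HCT116 in RPMI1640; HeLa, SMMC7721 in DMEM; 10% FBS, 37 °C, 5% CO2), seeded 4000/well, dosed after 12 h across a concentration range, incubated 72 h, then CCK-8 for 1 h; absorbance at 450 nm. IC50 as mean ± SD of three separate experiments.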

Data set [5] deals with HeLa. Briefly: Antiproliferative activity against human HeLa cells assessed as decrease in cell viability after 72 hrs by CCK-8 assay. The format is functional, cell-based. In short, it runs like this:
as §1

Data set [6] has as its target T2, Protein deacetylase HDAC6 (Homo sapiens, UniProt Q9UBN7).
T2 sequence (Q9UBN7 whole entry): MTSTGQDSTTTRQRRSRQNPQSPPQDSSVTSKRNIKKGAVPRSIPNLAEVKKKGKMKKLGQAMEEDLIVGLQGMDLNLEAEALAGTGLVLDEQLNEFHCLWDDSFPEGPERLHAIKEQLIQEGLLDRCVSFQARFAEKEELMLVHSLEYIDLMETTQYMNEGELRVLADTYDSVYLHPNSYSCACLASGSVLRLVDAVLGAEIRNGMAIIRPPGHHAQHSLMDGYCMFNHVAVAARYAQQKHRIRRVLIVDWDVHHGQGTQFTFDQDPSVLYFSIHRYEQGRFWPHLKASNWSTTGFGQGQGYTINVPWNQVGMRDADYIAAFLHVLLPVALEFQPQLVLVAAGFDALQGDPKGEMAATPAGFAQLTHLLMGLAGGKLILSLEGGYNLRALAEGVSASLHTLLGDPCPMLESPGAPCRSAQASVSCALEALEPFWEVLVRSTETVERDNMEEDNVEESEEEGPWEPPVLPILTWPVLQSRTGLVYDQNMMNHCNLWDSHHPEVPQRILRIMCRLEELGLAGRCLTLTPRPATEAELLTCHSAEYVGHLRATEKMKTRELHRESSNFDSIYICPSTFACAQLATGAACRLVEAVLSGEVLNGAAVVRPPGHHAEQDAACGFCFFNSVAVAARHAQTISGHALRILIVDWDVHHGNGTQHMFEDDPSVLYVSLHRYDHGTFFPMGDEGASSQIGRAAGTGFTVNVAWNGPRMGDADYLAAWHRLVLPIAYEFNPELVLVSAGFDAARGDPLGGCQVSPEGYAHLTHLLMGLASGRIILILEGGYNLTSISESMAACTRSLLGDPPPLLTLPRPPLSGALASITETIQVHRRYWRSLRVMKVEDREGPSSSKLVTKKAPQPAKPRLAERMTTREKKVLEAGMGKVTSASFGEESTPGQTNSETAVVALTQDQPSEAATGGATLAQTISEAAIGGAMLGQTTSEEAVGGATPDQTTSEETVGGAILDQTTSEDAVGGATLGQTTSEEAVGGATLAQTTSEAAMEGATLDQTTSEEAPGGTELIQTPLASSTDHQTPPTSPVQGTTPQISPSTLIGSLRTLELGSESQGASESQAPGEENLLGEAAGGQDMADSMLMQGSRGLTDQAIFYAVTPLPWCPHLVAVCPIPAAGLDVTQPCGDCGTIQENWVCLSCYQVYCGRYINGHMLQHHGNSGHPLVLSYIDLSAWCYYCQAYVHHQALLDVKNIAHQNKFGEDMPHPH
Briefly: Inhibition of recombinant human His tagged HDAC6 expressed in baculovirus infected insect cells assessed as decrease in deacetylation of FLUOR DE LYS SIRT1 substrate by measuring decrease in fluorescence preincubated for 10 mins followed by substrate addition and measured after 30 mins by fluorescence based assay.

The test system of data set [7] is A549. Briefly: Induction of apoptosis in human A549 cells assessed as necrotic cells at 0.5 uM after 48 hrs by Annexin V-FITC/propidium iodide staining based flow cytometry (reference value: 0.135%). The format is functional. In short, it runs like this: (§2)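 A549 seeded 4×10⁶ cells/well, dosed after 12 h with compound at various concentrations, harvested after 48 h. Resuspended in annexin-binding buffer, stained with Annexin V-FITC and propidium iodide for 15 min in the dark, analysed by flow cytometry; means of three separate experiments.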
(In general: In flow cytometry, cells or beads pass a laser one at a time.)

The test system of data set [8] is A549. The data set can be described thus: Induction of apoptosis in human A549 cells assessed as necrotic cells at 1 uM after 48 hrs by Annexin V-FITC/propidium iodide staining based flow cytometry (reference value: 0.135%). The format is functional. In short, it runs like this:
as §2

For data set [9], the system named is A549. Briefly: Cell cycle arrest in human A549 cells assessed as accumulation of cells at G2/M phase at 0.5 uM after 48 hrs by propidium iodide staining-based flow cytometry (reference value: 13.62%). In kind it is functional.
Data set [10] concerns A549. The data set can be described thus: Cell cycle arrest in human A549 cells assessed as accumulation of cells at G0/G1 phase at 2 uM after 48 hrs by propidium iodide staining-based flow cytometry (reference value: 73.35%). The format is functional.
Data set [11] in a line: AUC (0 to t) in ICR mouse at 4 mg/kg, iv after 0.08 to 24 hrs by LC-MS/MS analysis. In kind it is ADME, organism-based. Also on record: time upper 24 hr, dose 4 mg/kg, time lower 0.08 hr, route intravenous. The following applies: in vivo. In short, it runs like this: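 Male ICR mice (29.7~37.4 g), single iv dose 4 mg/kg in DMSO:40% SBE-β-CD 20:80 (v/v). Retro-orbital blood at 0.08–24 h into EDTA-K2 tubes; plasma protein-precipitated with acetonitrile containing internal standards, analysed by LC-MS/MS; n=3 per time point; noncompartmental analysis.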

Data set [12] has as its system A549. The data set can be described thus: Cell cycle arrest in human A549 cells assessed as increase in accumulation of cells at G2/M phase after 48 hrs by propidium iodide staining-based flow cytometry. The format is functional.

Molecules are shown by their SMILES. Bounds are passed on as bounds.

Consider `COc1ccc(SCc2ccc(C(=O)Nc3ccccc3N)cc2)cc1`, for which the IC50 is more than 32 µM on Histone deacetylase 8, 1.64 µM in the data set with HCT-116 [4], 2.39 µM with HeLa [5] and more than 32 µM in [6]. The inhibition of growth at 8 µM in the data set with A549 [1] was 70.7%; with HCT-116 [2] it was 90.1%. Moreover, in the data set with HeLa [3], the inhibition of growth at 2 µM came to 35%. Further, the Activity in the data set on A549 [7] was 13.8%; in the data set on A549 [8], 1.5%; in the data set on A549 [9], 18.07%; in the data set on A549 [10] it was 39.3%; with A549 [12] it was “Dose-dependent effect”. For the same compound, in [11], the AUC(0-t) stood at 0.737 µg·h/mL.
Turning to `CCc1ccc(SCc2ccc(C(=O)Nc3ccccc3N)cc2)cc1`, the half-maximal inhibitory concentration (IC50) is more than 32 µM on Histone deacetylase 8, 1.74 µM in the data set with HCT-116 [4], 3.8 µM in the data set on HeLa [5] and more than 32 µM in [6]. Besides, the inhibition of growth at 8 µM in the data set on A549 [1] stood at 91.4%; with HCT-116 [2], 79.1%. Moreover, in the data set on HeLa [3], the inhibition of growth at 2 µM came to 30.8%. Besides, the Activity is 1.14% in the data set with A549 [7]; 8.44% with A549 [8]; 53.55% with A549 [9]; 24% in the data set on A549 [10]; “Dose-dependent effect” in the data set on A549 [12]. The same compound had an AUC(0-t) in data set [11] of 0.868 µg·h/mL.

A word on the IC50: it is the concentration needed to halve the response being measured. The term AUC(0-t) denotes the area under the concentration-time curve up to a stated or last time point. Read a low AUC(0-t) as low exposure.

The values above are taken from ChEMBL document CHEMBL4396885, “Thioether-based 2-aminobenzamide derivatives: Novel HDAC inhibitors with potent in vitro and in vivo antitumor activity” (Eur J Med Chem, 2019).
